Reference: ChEMBL document CHEMBL3120123, “Molecular dynamics simulations and structure-based rational design lead to allosteric HCV NS5B polymerase thumb pocket 2 inhibitor with picomolar cellular replicon potency” (J Med Chem, 2014)
Converted amounts (≈) assume the structure as drawn.

Tests used:
[1] = Permeability across apical to basolateral side in human Caco2 cells; format: ADME, cell-based; settings: Caco-2, read-out: permeability
Procedure, shortened: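 Caco-2 monolayer permeability run with apical compartment at pH 6.0 and basolateral compartment at pH 7.4; reported in 10^-6 cm/s.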

Hepatitis C virus [2] = test: Antiviral activity against HCV genotype 1b infected in human HuH7 cells assessed as inhibition of viral RNA replication after 72 hrs by luciferase reporter gene assay; format: functional, organism-based, Hepacivirus hominis; settings: Huh-7, 72 h
Procedure, shortened: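 HCV genotype 1b subgenomic luciferase reporter replicon cells. EC50 taken from inhibition of replicon RNA replication, luciferase read-out, n ≥ 2; method as described in earlier work.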

Hepatitis C virus [3] = test: Antiviral activity against HCV genotype 1b expressing HCV genotype 5a NS5B infected in human HuH7-J cells assessed as inhibition of viral RNA replication after 72 hrs by poliovirus internal ribosomal entry site incorporating luciferase reporter gene assay; format: functional, organism-based, Hepacivirus hominis; settings: Huh-7, 72 h
Procedure, shortened: (§1)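 Surrogate assay using chimeric gt1b subgenomic replicons that carry the NS5B polymerase gene from gt2b, 3a, 4a or 5a. Luciferase reporter sits downstream of the poliovirus IRES. EC50 is derived from inhibition of replication read by luciferase.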

Hepatitis C virus [4] = test: Antiviral activity against HCV genotype 1b expressing HCV genotype 4a NS5B infected in human HuH7-J cells assessed as inhibition of viral RNA replication after 72 hrs by poliovirus internal ribosomal entry site incorporating luciferase reporter gene assay; format: functional, organism-based, Hepacivirus hominis; settings: Huh-7, 72 h; procedure, shortened: as §1
Hepatitis C virus [5] = test: Antiviral activity against HCV genotype 1b infected in human HuH7-J cells assessed as inhibition of viral RNA replication after 72 hrs by poliovirus internal ribosomal entry site incorporating luciferase reporter gene assay; format: functional, organism-based, Hepacivirus hominis; settings: Huh-7, 72 h
Procedure, shortened: (§2)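 Subgenomic HCV replicons (gt1a or gt1b) carrying a luciferase reporter, with the poliovirus IRES placed upstream of luciferase. EC50 is derived from inhibition of HCV RNA replication read by luciferase signal.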

Hepatitis C virus [6] = test: Antiviral activity against HCV genotype 1b expressing HCV genotype 2b NS5B infected in human HuH7-J cells assessed as inhibition of viral RNA replication after 72 hrs by poliovirus internal ribosomal entry site incorporating luciferase reporter gene assay; format: functional, organism-based, Hepacivirus hominis; settings: Huh-7, 72 h; procedure, shortened: as §1
Hepatitis C virus [7] = test: Antiviral activity against HCV genotype 1b expressing HCV genotype 3a NS5B infected in human HuH7-J cells assessed as inhibition of viral RNA replication after 72 hrs by poliovirus internal ribosomal entry site incorporating luciferase reporter gene assay; format: functional, organism-based, Hepacivirus hominis; settings: Huh-7, 72 h; procedure, shortened: as §1
Hepatitis C virus [8] = test: Antiviral activity against HCV genotype 1a infected in human HuH7-J cells assessed as inhibition of viral RNA replication after 72 hrs by poliovirus internal ribosomal entry site incorporating luciferase reporter gene assay; format: functional, organism-based, Hepacivirus hominis; settings: subtype 1a, Huh-7, 72 h; procedure, shortened: as §2
[9] = Lipophilicity, log D of the compound at pH 7.4; format: physicochemical; settings: buffer
Hepatitis C virus [10] = test: Antiviral activity against HCV genotype 1b expressing HCV genotype 6a NS5B infected in human HuH7-J cells assessed as inhibition of viral RNA replication after 72 hrs by real-time PCR analysis; format: functional, organism-based, Hepacivirus hominis; settings: Huh-7, 72 h
Procedure, shortened: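 Surrogate assay using a chimeric gt1b subgenomic replicon carrying the gt6a NS5B polymerase gene. Replicon RNA is quantified by RT-PCR, and EC50 is derived from inhibition of HCV RNA replication.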

[11] = Solubility of the compound in form of lyophilized, amorphous solid at pH 2 after 24 hrs by shake flask method; format: physicochemical; settings: buffer
Procedure, shortened: (§3)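 Lyophilized amorphous solids tested by 24 h shaking flask method; solubility given in µg/ml at pH 2 and at pH 6.8.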

[12] = Solubility of the compound in form of lyophilized, amorphous solid at pH 6.8 after 24 hrs by shake flask method; format: physicochemical; settings: buffer; procedure, shortened: as §3

Structure (SMILES)	Papp A→B [1]	EC50 (Hepatitis C virus [2])	logD [9]	solubility thermodynamic at 24 h [11]	solubility thermodynamic at 24 h [12]	further results
O=c1ncn(Cc2c(F)cc(F)cc2F)c2ccc(Oc3ccccc3C(F)(F)F)cc12	9.2 ×10⁻⁶ cm/s					
NC(=O)c1cccc(Oc2ccc3c(c2)c(=O)ncn3Cc2c(F)cc(F)cc2F)c1C(F)(F)F	1.9 ×10⁻⁶ cm/s	180 nM				
O=C(Nc1ccccc1)c1cccc(Oc2ccc3c(c2)c(=O)ncn3Cc2c(F)cc(F)cc2F)c1C(F)(F)F	0.84 ×10⁻⁶ cm/s	2.5 nM				
O=C(Nc1cccnc1)c1cccc(Oc2ccc3c(c2)c(=O)ncn3Cc2c(F)cc(F)cc2F)c1C(F)(F)F	0.26 ×10⁻⁶ cm/s	5.7 nM				
O=C(Nc1ccccn1)c1cccc(Oc2ccc3c(c2)c(=O)ncn3Cc2c(F)cc(F)cc2F)c1C(F)(F)F	1.2 ×10⁻⁶ cm/s	6.8 nM				
O=c1ncn(Cc2c(F)cc(F)cc2F)c2ccc(Oc3cccc(-c4nc5ncccc5o4)c3C(F)(F)F)cc12	3 ×10⁻⁶ cm/s	3.3 nM				
O=c1ncn(Cc2c(F)cc(F)cc2F)c2ccc(Oc3cccc(-c4ccc5[nH]ccc5c4)c3C(F)(F)F)cc12	10.5 ×10⁻⁶ cm/s	0.13 nM	5.1	< 0.1 µg/mL	< 0.1 µg/mL	EC50 (Hepatitis C virus [3]): 1.3 nM; EC50 (Hepatitis C virus [4]): 1.1 nM; EC50 (Hepatitis C virus [5]): 0.11 nM; EC50 (Hepatitis C virus [6]): 15 nM; EC50 (Hepatitis C virus [7]): 80 nM; EC50 (Hepatitis C virus [8]): 0.12 nM; EC50 (Hepatitis C virus [10]): 11 nM
O=c1ncn(Cc2c(F)cc(F)cc2F)c2ccc(Oc3cccc(-c4ccc5[nH]cnc5c4)c3C(F)(F)F)cc12	0.4 ×10⁻⁶ cm/s	0.6 nM	4.7	< 0.1 µg/mL	< 0.1 µg/mL	
O=c1ncn(Cc2c(F)cc(F)cc2F)c2ccc(Oc3cccc(-c4ccc5cc[nH]c5c4)c3C(F)(F)F)cc12		10 nM	5	< 0.1 µg/mL	< 0.1 µg/mL	
Nc1ccc(-c2cccc(Oc3ccc4c(c3)c(=O)ncn4Cc3c(F)cc(F)cc3F)c2C(F)(F)F)cn1	4.1 ×10⁻⁶ cm/s	10 nM	3.9	0.3 µg/mL (≈ 0.553 µM)	< 0.1 µg/mL	
Cc1ccc(-c2cccc(Oc3ccc4c(c3)c(=O)ncn4Cc3c(F)cc(F)cc3F)c2C(F)(F)F)cn1		55 nM	4.2	180 µg/mL (≈ 332 µM)	< 0.1 µg/mL	
Cc1cc(-c2cccc(Oc3ccc4c(c3)c(=O)ncn4Cc3c(F)cc(F)cc3F)c2C(F)(F)F)cnc1N	1.1 ×10⁻⁶ cm/s	6 nM	> 4.7	74 µg/mL (≈ 133 µM)	< 0.1 µg/mL	
O=c1ncn(Cc2c(F)cc(F)cc2F)c2ccc(Oc3cccc(-c4ccccc4)c3C(F)(F)F)cc12		450 nM				
O=c1ncn(Cc2c(F)cc(F)cc2F)c2ccc(Oc3cccc(-c4ccccn4)c3C(F)(F)F)cc12		310 nM				
O=c1ncn(Cc2c(F)cc(F)cc2F)c2ccc(Oc3ccc(-c4nc5ncccc5o4)cc3)cc12		490 nM				
O=c1ncn(Cc2c(F)cc(F)cc2F)c2ccc(Oc3ccc(-c4ccc5[nH]ccc5c4)cc3)cc12	3.5 ×10⁻⁶ cm/s	4.6 nM	4.4	< 0.1 µg/mL	0.18 µg/mL (≈ 0.362 µM)	
